Data as given in publication PMC3355950 (The Journal of Neuroscience, 2012).
≈ marks a conversion by molar mass, not a printed value.

Experiments:
[1] = target: GluN1/GluN2A (Rattus norvegicus, UniProt P35439+Q00959); assay: Two-electrode voltage-clamp recordings, Xenopus oocytes; format: cell-based; details: for Schild slope / pA2 (Schild plot): 100 μM glutamate
[2] = target: GluN1/2A-(2D S2) (Rattus norvegicus, UniProt P35439+Q00959, D675E/D715E/E790M/F680L/F708Y/G712R/G740R/G786D/H674Q/I755V/K668R/K738M/M788I/N696S/P770R/Q661T/Q703S/Q766H/Q774P/R681K/R692K/R711P/R741K/S677Y/S719Q/S758T/T663S/T706V/T722A/T793R/T797S/V718T/V783L/Y676Q/Y700D/Y754K); assay: Two-electrode voltage-clamp recordings, Xenopus oocytes; format: cell-based; details: 100 μM glutamate + 3 μM glycine; N.E. = no effect at 10 μM TCN-201
Outline: (§1)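 cRNA from linearized constructs injected into female Xenopus laevis oocytes. Two-electrode voltage clamp done 3–4 d later at 23°C, holding at −40 mV, in 90 NaCl, 1 KCl, 10 HEPES, 0.5 BaCl₂, 0.01 EDTA (mM), pH 7.4. […] Max inhibition is (control − residual at saturating compound)/control.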

[3] = target: GluN1/GluN2B L783F+F784V (Rattus norvegicus, UniProt P35439+Q00960, F784V/L783F); assay: Two-electrode voltage-clamp recordings, Xenopus oocytes; format: cell-based
[4] = target: GluN1/GluN2C (Rattus norvegicus, UniProt P35439+Q00961); assay: Two-electrode voltage-clamp recordings, Xenopus oocytes; format: cell-based; details: 100 μM glutamate + 3 μM glycine; N.E. = no effect at 10 μM TCN-201
Outline: as §1

[5] = target: GluN1/GluN2A V783F (Rattus norvegicus, UniProt P35439+Q00959, V783F); assay: Two-electrode voltage-clamp recordings, Xenopus oocytes; format: cell-based; details: 100 μM glutamate + 3 μM glycine
[6] = target: GluN1/GluN2A L780A (Rattus norvegicus, UniProt P35439+Q00959, L780A); assay: as above; format: cell-based; details: 100 μM glutamate + 3 μM glycine
[7] = target: GluN1 F754A co-expressed with GluN2A (Rattus norvegicus, UniProt P35439+Q00959, F754A); assay: as above; format: cell-based; details: 100 μM glutamate + 3 μM glycine
[8] = target: GluK2 kainate receptors (Rattus norvegicus, UniProt P42260); assay: Two-electrode voltage-clamp recordings, Xenopus oocytes; format: cell-based; details: 10 μM TCN-201
Outline: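 Xenopus laevis oocytes (female) were injected with in vitro transcribed cRNA and recorded by two-electrode voltage clamp 3–4 d after injection at 23°C, holding at −40 mV. Voltage and current electrodes held 0.3 and 3.0 M KCl.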

[9] = Maximum solubility in extracellular oocyte recording solution; format: physicochemical; details: aqueous buffer
[10] = 100 μM glutamate + 1 μM glycine
[11] = 100 μM glutamate + 3 μM glycine
[12] = 100 μM glutamate + 30 μM glycine

GluN1/GluN2C, sequence (Q00961 20-1237, other chains not shown): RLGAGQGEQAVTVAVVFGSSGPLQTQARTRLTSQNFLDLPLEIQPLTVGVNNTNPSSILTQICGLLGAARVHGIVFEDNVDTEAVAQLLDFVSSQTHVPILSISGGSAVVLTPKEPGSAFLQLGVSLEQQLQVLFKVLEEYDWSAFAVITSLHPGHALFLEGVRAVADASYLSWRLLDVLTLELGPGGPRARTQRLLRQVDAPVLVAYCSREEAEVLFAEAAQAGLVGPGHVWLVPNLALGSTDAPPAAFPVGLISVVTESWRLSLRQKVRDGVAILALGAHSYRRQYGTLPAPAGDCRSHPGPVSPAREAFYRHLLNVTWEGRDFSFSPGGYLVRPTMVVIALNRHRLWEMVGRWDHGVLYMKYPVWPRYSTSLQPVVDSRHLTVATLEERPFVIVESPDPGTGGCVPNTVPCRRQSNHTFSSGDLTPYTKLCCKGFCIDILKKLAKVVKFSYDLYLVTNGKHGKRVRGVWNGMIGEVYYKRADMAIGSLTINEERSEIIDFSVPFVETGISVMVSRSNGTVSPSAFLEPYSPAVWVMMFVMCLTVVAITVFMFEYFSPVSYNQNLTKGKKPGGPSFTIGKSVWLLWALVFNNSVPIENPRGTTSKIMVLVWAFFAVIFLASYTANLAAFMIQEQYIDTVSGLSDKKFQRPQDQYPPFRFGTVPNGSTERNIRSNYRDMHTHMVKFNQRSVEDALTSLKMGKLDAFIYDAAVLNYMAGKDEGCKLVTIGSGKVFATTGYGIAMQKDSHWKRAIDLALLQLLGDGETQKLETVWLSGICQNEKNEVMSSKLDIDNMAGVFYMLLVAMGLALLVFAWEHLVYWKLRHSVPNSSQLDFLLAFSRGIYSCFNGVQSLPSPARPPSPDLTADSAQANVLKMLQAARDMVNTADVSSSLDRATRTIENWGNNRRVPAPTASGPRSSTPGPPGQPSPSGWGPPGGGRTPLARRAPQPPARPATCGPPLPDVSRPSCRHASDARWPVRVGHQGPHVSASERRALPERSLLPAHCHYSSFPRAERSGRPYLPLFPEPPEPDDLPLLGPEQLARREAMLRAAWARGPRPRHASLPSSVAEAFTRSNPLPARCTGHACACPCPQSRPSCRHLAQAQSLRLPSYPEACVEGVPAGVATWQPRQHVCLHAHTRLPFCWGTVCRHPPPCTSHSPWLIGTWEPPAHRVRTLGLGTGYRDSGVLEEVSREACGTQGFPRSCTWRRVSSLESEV
GluN1/GluN2B L783F+F784V, sequence (Q00960 27-1482 L783F/F784V, other chains not shown): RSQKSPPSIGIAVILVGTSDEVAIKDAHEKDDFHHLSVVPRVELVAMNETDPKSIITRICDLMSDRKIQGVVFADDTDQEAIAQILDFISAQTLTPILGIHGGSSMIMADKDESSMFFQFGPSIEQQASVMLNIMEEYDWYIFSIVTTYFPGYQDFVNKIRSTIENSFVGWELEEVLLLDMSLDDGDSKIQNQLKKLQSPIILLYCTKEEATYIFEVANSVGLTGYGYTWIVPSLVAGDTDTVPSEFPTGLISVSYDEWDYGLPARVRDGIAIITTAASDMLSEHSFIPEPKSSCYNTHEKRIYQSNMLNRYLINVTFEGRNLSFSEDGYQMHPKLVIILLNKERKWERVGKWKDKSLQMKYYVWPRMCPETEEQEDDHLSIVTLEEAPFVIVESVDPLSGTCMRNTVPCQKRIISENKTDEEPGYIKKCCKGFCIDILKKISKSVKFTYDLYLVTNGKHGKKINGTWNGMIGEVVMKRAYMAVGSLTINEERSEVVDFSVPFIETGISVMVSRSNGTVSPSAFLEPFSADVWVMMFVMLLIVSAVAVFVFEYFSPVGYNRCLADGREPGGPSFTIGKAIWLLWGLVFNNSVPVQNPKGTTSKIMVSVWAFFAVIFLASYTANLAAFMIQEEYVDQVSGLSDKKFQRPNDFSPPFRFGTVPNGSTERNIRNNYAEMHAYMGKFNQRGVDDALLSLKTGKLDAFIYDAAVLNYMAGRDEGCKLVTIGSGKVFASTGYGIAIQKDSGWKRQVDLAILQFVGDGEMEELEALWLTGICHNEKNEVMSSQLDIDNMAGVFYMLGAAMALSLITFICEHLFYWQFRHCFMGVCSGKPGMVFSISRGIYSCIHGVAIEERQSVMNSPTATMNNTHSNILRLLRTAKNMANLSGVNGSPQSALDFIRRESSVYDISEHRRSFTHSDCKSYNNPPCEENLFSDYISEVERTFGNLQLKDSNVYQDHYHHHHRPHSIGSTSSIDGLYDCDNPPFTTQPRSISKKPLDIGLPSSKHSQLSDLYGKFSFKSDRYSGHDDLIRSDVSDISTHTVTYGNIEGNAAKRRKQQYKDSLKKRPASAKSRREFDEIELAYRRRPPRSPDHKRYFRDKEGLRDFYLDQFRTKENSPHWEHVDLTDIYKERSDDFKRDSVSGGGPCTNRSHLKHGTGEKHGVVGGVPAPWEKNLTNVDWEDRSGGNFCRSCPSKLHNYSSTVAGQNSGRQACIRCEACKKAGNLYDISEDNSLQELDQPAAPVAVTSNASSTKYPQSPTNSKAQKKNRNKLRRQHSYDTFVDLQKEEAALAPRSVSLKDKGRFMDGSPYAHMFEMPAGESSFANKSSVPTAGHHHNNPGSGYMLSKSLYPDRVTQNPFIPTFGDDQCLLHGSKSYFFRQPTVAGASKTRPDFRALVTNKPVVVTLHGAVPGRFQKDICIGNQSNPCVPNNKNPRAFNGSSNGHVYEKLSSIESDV
GluK2 kainate receptors, sequence (P42260 32-908): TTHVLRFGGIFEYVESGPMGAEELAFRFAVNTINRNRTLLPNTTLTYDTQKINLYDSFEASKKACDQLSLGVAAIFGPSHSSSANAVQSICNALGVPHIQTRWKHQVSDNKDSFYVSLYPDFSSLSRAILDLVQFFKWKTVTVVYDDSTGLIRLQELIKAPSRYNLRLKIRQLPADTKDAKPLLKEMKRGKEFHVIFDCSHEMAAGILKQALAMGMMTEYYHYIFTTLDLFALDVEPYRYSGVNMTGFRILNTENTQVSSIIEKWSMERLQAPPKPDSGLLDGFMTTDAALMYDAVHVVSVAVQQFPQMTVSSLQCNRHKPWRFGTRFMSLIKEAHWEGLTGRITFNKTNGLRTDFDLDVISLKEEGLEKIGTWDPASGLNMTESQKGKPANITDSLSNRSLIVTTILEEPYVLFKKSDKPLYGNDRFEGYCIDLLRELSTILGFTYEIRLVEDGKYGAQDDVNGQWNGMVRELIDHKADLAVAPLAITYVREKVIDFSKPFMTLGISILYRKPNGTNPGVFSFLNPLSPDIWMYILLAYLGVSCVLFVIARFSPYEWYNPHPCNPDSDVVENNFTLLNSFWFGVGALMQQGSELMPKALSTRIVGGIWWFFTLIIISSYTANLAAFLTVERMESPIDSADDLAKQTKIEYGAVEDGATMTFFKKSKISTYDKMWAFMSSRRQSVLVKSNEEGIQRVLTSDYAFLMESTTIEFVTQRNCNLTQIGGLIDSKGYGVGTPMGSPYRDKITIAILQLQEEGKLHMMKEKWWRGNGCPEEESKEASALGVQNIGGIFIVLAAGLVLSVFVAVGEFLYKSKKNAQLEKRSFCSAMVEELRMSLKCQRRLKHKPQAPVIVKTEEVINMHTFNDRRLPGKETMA

TCN-201 activity Max. % inhibition [1, 10]: 100 ± 1% | TCN-201 activity nH [1, 10]: 1.2 | TCN-201 activity nH [1, 11]: 1.5 | TCN-201 activity Max. % inhibition [1, 12]: 73 ± 2% | TCN-201 activity nH [1, 12]: 2.2 | Schild slope ([1]; agonist D-cycloserine): 0.90 | pA2 (Schild plot) ([1]; agonist D-cycloserine): 7.39 | Schild slope ([1]; agonist D-serine): 0.79 | pA2 (Schild plot) ([1]; agonist D-serine): 7.39 | Schild slope ([1]; agonist glycine): 0.87 | allosteric constant α ([1]; global nonlinear regression of glycine concentration-response data): 0.0025 | Maximal increase in glycine EC50 (1/α) ([1]; implied by α = 0.0025): 400 fold | TCN-201 activity IC50 [2]: no inhibition was observed and N.E. | Kb [3]: 437 nM | TCN-201 activity nH [3, 11]: 1.3 | TCN-201 activity IC50 [4]: did not inhibit and N.E. | TCN-201 activity Max. % inhibition [5]: 80 ± 2% | TCN-201 activity nH [5]: 1.8 | Response, % of control at 10 μM TCN-201 [6]: 67% of control at 10 μM TCN-201 | TCN-201 activity Max. % inhibition [7]: 98 ± 1% | TCN-201 activity nH [7]: 1.4 | Effect on responses activated by 100 μM glutamate [8]: did not affect responses | solubility [9]: 18 µM (≈ 8.31 µg/mL)
SMILES: O=C(NNC(=O)c1ccc(CNS(=O)(=O)c2ccc(F)c(Cl)c2)cc1)c1ccccc1 [TCN-201, 3-chloro-4-fluoro-N-[(4-[(2-(phenylcarbonyl)hydrazino)carbonyl]phenyl)methyl]-benzenesulfonamide]
